# Source: ChEMBL document CHEMBL4680191, “Discovery of novel akt1 inhibitor induces autophagy associated death in hepatocellular carcinoma cells” (Eur J Med Chem, 2020)
# pIC50: −log10 of the molar value. Active and inactive are the calls of the source. No cut-off for these calls is given here.
# Tests used:
# [1] = test system: RAC-gamma serine/threonine-protein kinase (Homo sapiens), Q9Y243 [S472D]; test: Inhibition of full length human Akt3 S472D mutant assessed as remaining activity at 1 uM using GRPRTSSFAEGKK as substrate incubated for 40 mins by scintillation counting method relative to control
# Outline: (§1)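 Eurofins KinaseProfiler kinase assay on human Akt1, Akt2 and Akt3. Compounds were tested at 1 µM. Residual kinase activity is reported as % of control.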
# [2] = biological target: cAMP-dependent protein kinase catalytic subunit alpha (Homo sapiens) (UniProt P17612); test: Inhibition of full length human PKAcalpha assessed as remaining activity at 1 uM using LRRASLG as substrate incubated for 40 mins by scintillation counting method relative to control
# Outline: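 Run as an outsourced KinaseProfiler service, with human PKA and Akt1, Akt2 and Akt3 in the same panel. Each compound was tested at a single 1 µM concentration, and the result is reported as kinase activity remaining, as a percentage of control.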
# Homo sapiens = species on record: Homo sapiens; test: Inhibition of full length human Akt1 […] mutant assessed as remaining activity at 1 uM using GRPRTSSFAEGKK as substrate incubated for 40 mins by scintillation counting method relative to control; outline: as §1
# [3] = test system: RAC-beta serine/threonine-protein kinase (Homo sapiens), P31751 [S474D]; test: Inhibition of full length human Akt2 S474D mutant assessed as remaining activity at 1 uM using GRPRTSSFAEGKK as substrate incubated for 40 mins by scintillation counting method relative to control; outline: as §1
# SMMC-7721 = test: Cytotoxicity against human SMMC-7721 cells assessed as reduction in cell viability by MTT assay; format: functional, cell-based
# Outline: (§2)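 Hepatoma cells were grown in DMEM with 10% FBS and streptomycin, then treated with compounds. Viability was read by MTT.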
# [4] = biological target: RAC-gamma serine/threonine-protein kinase (Homo sapiens, UniProt Q9Y243, S472D); test: Inhibition of full length human Akt3 S472D mutant using GRPRTSSFAEGKK as substrate incubated for 40 mins by scintillation counting method
# Outline: (§3)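 Eurofins KinaseProfiler enzymatic assay on human Akt isoforms. IC50 values are the mean of at least three independent replicates ± standard deviation.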
# Hep 3B2 = test: Cytotoxicity against human Hep3B cells assessed as reduction in cell viability by MTT assay; format: functional, cell-based; outline: as §2
# Huh-7 [5] = test: Cytotoxicity against human Huh-7 cells assessed as reduction in cell viability by MTT assay; format: functional, cell-based; outline: as §2
# [6] = Inhibition of full length human Akt1 […] mutant using GRPRTSSFAEGKK as substrate incubated for 40 mins by scintillation counting method; outline: as §3
# HepG2 = test: Cytotoxicity against human HepG2 cells assessed as reduction in cell viability by MTT assay; format: functional, cell-based; outline: as §2
# Huh-7 [7] = test: Induction of autophagy flux arrest in human Huh-7 cells assessed as reduction in LAMP1 by immunofluorescence staining based assay; format: functional, cell-based
# Outline: (§4)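 Huh-7 cells with or without 0.2 µM compound were immunofluorescently co-stained for LC3 (autophagosome) and LAMP1 (lysosome). Co-localization was assessed by fluorescence imaging.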
# Huh-7 [8] = test: Induction of autophagy flux arrest in human Huh-7 cells assessed as reduction in LC3 by immunofluorescence staining based assay; format: functional, cell-based; outline: as §4
# RAC-gamma serine/threonine-protein kinase, sequence (Q9Y243 2-479 S472D limits assumed): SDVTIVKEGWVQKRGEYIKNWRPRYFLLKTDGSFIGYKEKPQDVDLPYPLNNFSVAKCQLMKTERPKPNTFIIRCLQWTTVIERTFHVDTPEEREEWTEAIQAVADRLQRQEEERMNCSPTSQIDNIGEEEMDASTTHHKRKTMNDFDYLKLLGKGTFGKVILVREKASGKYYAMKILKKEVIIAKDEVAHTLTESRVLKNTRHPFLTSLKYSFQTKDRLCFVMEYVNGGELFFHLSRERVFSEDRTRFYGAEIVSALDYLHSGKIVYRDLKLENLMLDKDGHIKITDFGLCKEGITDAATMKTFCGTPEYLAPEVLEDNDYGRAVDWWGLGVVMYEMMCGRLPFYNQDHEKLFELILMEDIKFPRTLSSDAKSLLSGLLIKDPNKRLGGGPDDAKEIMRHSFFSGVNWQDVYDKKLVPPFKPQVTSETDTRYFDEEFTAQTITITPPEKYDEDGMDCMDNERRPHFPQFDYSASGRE
# RAC-beta serine/threonine-protein kinase (Homo sapiens), P31751 [S474D], sequence (P31751 whole entry S474D): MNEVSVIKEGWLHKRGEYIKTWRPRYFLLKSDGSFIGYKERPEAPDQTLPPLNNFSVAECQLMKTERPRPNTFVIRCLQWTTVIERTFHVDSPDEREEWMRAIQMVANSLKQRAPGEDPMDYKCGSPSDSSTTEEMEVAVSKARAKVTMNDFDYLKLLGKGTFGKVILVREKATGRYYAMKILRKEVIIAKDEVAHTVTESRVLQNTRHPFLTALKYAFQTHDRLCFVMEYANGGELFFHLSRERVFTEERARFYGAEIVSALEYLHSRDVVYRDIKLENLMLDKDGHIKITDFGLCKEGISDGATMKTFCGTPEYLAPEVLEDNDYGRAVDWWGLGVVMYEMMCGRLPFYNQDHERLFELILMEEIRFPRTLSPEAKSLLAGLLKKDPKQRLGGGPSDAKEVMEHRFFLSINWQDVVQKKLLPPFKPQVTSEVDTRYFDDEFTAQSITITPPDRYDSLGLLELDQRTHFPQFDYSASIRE
# RAC-gamma serine/threonine-protein kinase (Homo sapiens), Q9Y243 [S472D], sequence (Q9Y243 whole entry S472D): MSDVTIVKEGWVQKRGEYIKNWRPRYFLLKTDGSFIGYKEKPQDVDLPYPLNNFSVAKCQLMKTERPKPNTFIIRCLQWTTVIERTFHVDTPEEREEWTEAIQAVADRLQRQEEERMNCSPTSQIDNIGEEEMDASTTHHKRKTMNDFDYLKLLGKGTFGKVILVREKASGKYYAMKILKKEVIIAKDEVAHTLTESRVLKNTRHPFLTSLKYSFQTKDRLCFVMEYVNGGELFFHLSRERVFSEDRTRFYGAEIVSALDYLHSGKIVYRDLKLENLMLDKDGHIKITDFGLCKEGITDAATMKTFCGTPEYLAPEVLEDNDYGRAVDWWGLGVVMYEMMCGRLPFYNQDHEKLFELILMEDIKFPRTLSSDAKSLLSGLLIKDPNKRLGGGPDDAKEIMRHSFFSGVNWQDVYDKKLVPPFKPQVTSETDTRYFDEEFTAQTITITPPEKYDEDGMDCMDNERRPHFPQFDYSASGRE
Compound,Activity [1] [%],Activity [2] [%],Activity (Homo sapiens) [%],Activity [3] [%],pIC50 (SMMC-7721),pIC50 [4],pIC50 (Hep 3B2),pIC50 (Huh-7 [5]),pIC50 [6],pIC50 (HepG2),Activity (Huh-7 [7]),Activity (Huh-7 [8])
CC(C)NCC(C(=O)N1CCN(c2ncnc3sc4c(c23)CCN(C(=O)N(C)C)C4)CC1)c1ccc(Cl)cc1 (stereo not given),87,80,86,95,–,–,–,–,–,–,–,–
O=C(C(CNC1CCCCC1)c1ccc(Cl)cc1)N1CCN(c2ncnc3sc4c(c23)CCC4)CC1 (stereo not given),11,29,1,51,6.01,7.35,6.53,6.80,7.29,6.41,–,–
CC(C)NCC(C(=O)N1CCN(c2ncnc3sc4c(c23)CCN(C)C4)CC1)c1ccc(Cl)cc1 (stereo not given),69,72,50,91,–,–,–,–,–,–,–,–
CC(C)NCC(C(=O)N1CCN(c2ncnc3sc4c(c23)CCN(C)C4)CC1)c1ccccc1Cl (stereo not given),76,86,96,83,–,–,–,–,–,–,–,–
CC(C)NCC(C(=O)N1CCN(c2ncnc3sc4c(c23)CCC4)CC1)c1ccccc1Cl (stereo not given),92,95,88,101,–,–,–,–,–,–,–,–
CC(C)NCC(C(=O)N1CCN(c2ncnc3sc4c(c23)CCN(C(C)C)C4)CC1)c1ccc(Cl)cc1 (stereo not given),78,84,76,81,–,–,–,–,–,–,–,–
CN1CCc2c(sc3ncnc(N4CCN(C(=O)C(CNC5CCCCC5)c5ccc(Cl)cc5)CC4)c23)C1 (stereo not given),69,95,84,88,–,–,–,–,–,–,–,–
CC(C)NCC(C(=O)N1CCN(c2ncnc3sc4c(c23)CCN(C)C4)CC1)c1ccc(F)cc1 (stereo not given),87,97,88,111,–,–,–,–,–,–,–,–
CC(C)NC[C@@H](C(=O)N1CCN(c2ncnc3c2[C@H](C)C[C@H]3O)CC1)c1ccc(Cl)cc1 [IPATASERTIB],–,–,–,–,6.18,–,6.41,6.78,7.72,6.57,Active,Active
COc1ccc(C(CNC(C)C)C(=O)N2CCN(c3ncnc4sc5c(c34)CCC5)CC2)cc1 (stereo not given),42,66,18,86,–,–,–,–,–,–,–,–
CC(C)NCC(C(=O)N1CCN(c2ncnc3sc4c(c23)CCN(Cc2ccccc2)C4)CC1)c1ccc(Cl)cc1 (stereo not given),71,80,71,77,–,–,–,–,–,–,–,–
CCCCNCC(C(=O)N1CCN(c2ncnc3sc4c(c23)CCC4)CC1)c1ccc(Cl)cc1 (stereo not given),15,37,1,56,5.87,6.86,6.08,6.44,6.78,6.04,–,–
CCCN1CCc2c(sc3ncnc(N4CCN(C(=O)C(CNC(C)C)c5ccc(Cl)cc5)CC4)c23)C1 (stereo not given),79,88,75,89,–,–,–,–,–,–,–,–
CC(C)NCC(C(=O)N1CCN(c2ncnc3sc4c(c23)CCN(C2CC2)C4)CC1)c1ccc(Cl)cc1 (stereo not given),70,92,77,71,–,–,–,–,–,–,–,–
CN1CCc2c(sc3ncnc(N4CCN(C(=O)C(CNC5CCCC5)c5ccc(Cl)cc5)CC4)c23)C1 (stereo not given),76,82,82,81,–,–,–,–,–,–,–,–
CCCCNCC(C(=O)N1CCN(c2ncnc3sc4c(c23)CCN(C)C4)CC1)c1ccc(Cl)cc1 (stereo not given),84,81,81,93,–,–,–,–,–,–,–,–
CCNCC(C(=O)N1CCN(c2ncnc3sc4c(c23)CCN(C)C4)CC1)c1ccc(Cl)cc1 (stereo not given),74,91,95,107,–,–,–,–,–,–,–,–
CC(C)NCC(C(=O)N1CCN(c2ncnc3sc4c(c23)CCCC4)CC1)c1ccc(Cl)cc1 (stereo not given),63,78,55,72,–,–,–,–,–,–,–,–
CC(C)NCC(C(=O)N1CCN(c2ncnc3sc4c(c23)CCN(C)C4)CC1)c1ccc(Br)cc1 (stereo not given),72,88,69,86,–,–,–,–,–,–,–,–
COc1ccc(C(CNC(C)C)C(=O)N2CCN(c3ncnc4sc5c(c34)CCN(C)C5)CC2)cc1 (stereo not given),76,95,81,78,–,–,–,–,–,–,–,–
CC(C)NCC(C(=O)N1CCN(c2ncnc3sc4c(c23)CCC4)CC1)c1ccc(F)cc1 (stereo not given),45,77,26,104,–,–,–,–,–,–,–,–
CC(C)NCC(C(=O)N1CCN(c2ncnc3sc4c(c23)CCOC4)CC1)c1ccc(Cl)cc1 (stereo not given),77,78,78,81,–,–,–,–,–,–,–,–
CCN1CCc2c(sc3ncnc(N4CCN(C(=O)C(CNC(C)C)c5ccc(Cl)cc5)CC4)c23)C1 (stereo not given),71,87,73,82,–,–,–,–,–,–,–,–
Cc1ccc(C(CNC(C)C)C(=O)N2CCN(c3ncnc4sc5c(c34)CCN(C)C5)CC2)cc1 (stereo not given),73,90,78,73,–,–,–,–,–,–,–,–
CC(C)NCC(C(=O)N1CCN(c2ncnc3sc4c(c23)CCC4)CC1)c1ccc(Br)cc1 (stereo not given),20,23,1,67,6.28,7.02,6.64,6.95,7.41,6.69,–,–
CCNCC(C(=O)N1CCN(c2ncnc3sc4c(c23)CCC4)CC1)c1ccc(Cl)cc1 (stereo not given),21,31,1,58,5.90,7.00,6.27,6.55,6.90,6.24,–,–
CC(C)NCC(C(=O)N1CCN(c2ncnc3sc4c(c23)CCC4)CC1)c1ccc(Cl)cc1 (stereo not given),19,45,11,57,–,–,–,–,–,–,–,–
